Source: ChEMBL document CHEMBL1121925, “Isoxicam and related 4-hydroxy-N-isoxazolyl-2H-1,2-benzothiazine-3-carboxamide 1,1-dioxides. Potent nonsteroidal antiinflammatory agents” (1982)
Calls of active or inactive are those of the source. The calls are words filed in the database; no cut-off is given here.

Legend:
Rattus norvegicus [1] = assay: Antiinflammatory activity was assessed in carrageenan-induced rat paw edema(CIRPE) test after po administration; Inactive at 100 mg/kg; assay type: functional, organism-based; set-up: dose 100 mg/kg
Method in brief: (§1)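 Male Charles-River rats, groups of 8–10; compound given orally as aqueous suspension, then 1 h later 0.05 mL of 1% carrageenin in 0.9% saline injected into plantar left hind paw. Injected and uninjected paw volumes measured 3 h later by mercury displacement to the lateral malleolus mark; difference compared statistically between treated and control groups at oral screening dose.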

Rattus norvegicus [2] = assay: Antiinflammatory activity was assessed in prophylactic adjuvant induced polyarthritis(AIP) test after po administration; assay type: functional; conditions: for minimal effective dose: Rattus norvegicus, po, read-out: MED
Method in brief: (§2)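 Male Charles-River-Lewis rats (150 ± 10 g), groups of 10. Day 1: heat-killed Mycobacterium butyricum in light mineral oil (250 μg/0.05 mL) injected into left hind paw. Dosing on days 1–20; sacrifice day 21, hind paw weights recorded; change taken as difference between day 1 and day 21.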

Rattus norvegicus [3] = assay: Antiinflammatory activity was assessed in carrageenan-induced rat paw edema(CIRPE) test after po administration; assay type: functional; conditions: read-out: MED; method in brief: as §1
Rattus norvegicus [4] = assay: Antiinflammatory activity was assessed in therapeutic adjuvant induced polyarthritis(AIP) test after po administration.; assay type: functional; conditions: read-out: MED
Method in brief: (§3)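 Male Charles-River-Lewis rats (150 ± 10 g) injected day 1 in left hind paw with heat-killed Mycobacterium butyricum in mineral oil (250 μg/0.05 mL). Day 14, only responders (lesions in both hind paws) randomized into groups of 10, treated days 14–27, sacrificed day 28; hind paw weight change from day 14 to day 28.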

Rattus norvegicus [5] = assay: Antiinflammatory activity was assessed in prophylactic adjuvant induced polyarthritis(AIP) test after po administration.; assay type: functional; conditions: read-out: MED; method in brief: as §2
Rattus norvegicus [6] = assay: Antiinflammatory activity was assessed in therapeutic adjuvant induced polyarthritis(AIP) test after po administration; assay type: functional; conditions: read-out: MED; method in brief: as §3

Compound	MED (Rattus norvegicus [1])	minimal effective dose (Rattus norvegicus [3])	other results
CC(=O)Cc1noc(C2=C(O)c3ccccc3S(=O)(=O)N2)n1	inactive	–	–
CCCCC1C(=O)N(c2ccccc2)N(c2ccccc2)C1=O [PHENYLBUTAZONE]	–	37.5 mg/kg	MED (Rattus norvegicus [2]): 1.56 mg/kg; minimal effective dose (Rattus norvegicus [2]): 1.56 mg/kg
CC(=O)Oc1ccccc1C(=O)O [ASPIRIN]	–	100 mg/kg	–
CC(=O)Cc1noc(C2=C(O)c3ccccc3S(=O)(=O)N2C)n1	inactive	–	–
Cc1cc(NC(=O)CC(=O)c2ccccc2S(=O)(=O)N(C)C)no1	inactive	–	–
COc1ccc2c(c1)c(CC(=O)O)c(C)n2C(=O)c1ccc(Cl)cc1 [INDOMETHACIN]	–	0.37 mg/kg	minimal effective dose (Rattus norvegicus [4]): 0.39 mg/kg; minimal effective dose (Rattus norvegicus [5]): 0.39 mg/kg
Cc1cc(NC(=O)C2=C(O)c3ccccc3S(=O)(=O)N2C)no1 [ISOXICAM]	–	12.5 mg/kg	minimal effective dose (Rattus norvegicus [2]): 1.56 mg/kg; minimal effective dose (Rattus norvegicus [6]): 1.56 mg/kg
Cc1cc(NC(=O)CNS(=O)(=O)c2ccccc2C(=O)O)no1	inactive	–	–
